Measurements from ChEMBL document CHEMBL1136700, “Identification of a broad-spectrum azasordarin with improved pharmacokinetic properties” (Bioorg Med Chem Lett, 2003).
Converted amounts (≈) assume the structure as drawn.

tested on: Candida albicans; assay: Minimum inhibitory concentration (MIC) to Candida albicans after 48 hr; type: functional; conditions: not given
How it was run: (§1)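 Antifungal susceptibility read visually; MIC taken as lowest drug concentration giving 90–100% inhibition of visible growth relative to drug-free controls, read over 48 h, or after 24 h where footnoted. Organisms: C. parapsilosis, C. albicans, Cryptococcus neoformans, C. glabrata, Aspergillus fumigatus, Aspergillus flavus.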

Row | SMILES | MIC [µg/mL]
1 | CC(C)C1=CC2CC3(C=O)[C@@H]4CC[C@@H](C)[C@H]4CC2(CO[C@H]2CN(C/C=C\Br)[C@H](C)CO2)[C@]13C(=O)O | < 0.06
2 | C=C(Cl)CN1C[C@H](OCC23C[C@@H]4[C@H](C)CC[C@H]4C4(C=O)CC2C=C(C(C)C)[C@@]34C(=O)O)OCC12CCCC2 | < 0.008
3 | CC(C)C1=CC2CC3(C=O)[C@@H]4CC[C@@H](C)[C@H]4CC2(CO[C@H]2CN(c4ccc(Cl)s4)[C@H](C)CO2)[C@]13C(=O)O | < 0.06
4 | CC(C)C1=CC2CC3(C=O)[C@@H]4CC[C@@H](C)[C@H]4CC2(CO[C@H]2CN(Cc4ccccc4Cl)[C@H](C)CO2)[C@]13C(=O)O | < 0.06
5 | C=C(Cl)CN1C[C@H](OCC23C[C@@H]4[C@H](C)CC[C@H]4C4(C=O)CC2C=C(C(C)C)[C@@]34C(=O)O)O[C@H](C)C1 | < 0.06
6 | CC(C)CN1C[C@H](OCC23C[C@@H]4[C@H](C)CC[C@H]4C4(C=O)CC2C=C(C(C)C)[C@@]34C(=O)O)OC[C@H]1C | < 0.06
7 | CC(C)C1=CC2CC3(C=O)[C@@H]4CC[C@@H](C)[C@H]4CC2(CO[C@H]2CN[C@H](C)CO2)[C@]13C(=O)O | 8 (≈ 18.5 µM)

tested on: Nakaseomyces glabratus; assay: Minimum inhibitory concentration (MIC) to Candida glabrata after 48 hours; type: functional; conditions: Nakaseomyces glabratus, 48 h; read-out: MIC; how it was run: as §1

Row | SMILES | MIC [µg/mL]
8 | CC(C)C1=CC2CC3(C=O)[C@@H]4CC[C@@H](C)[C@H]4CC2(CO[C@H]2CN(C/C=C\Br)[C@H](C)CO2)[C@]13C(=O)O | 1 (≈ 1.82 µM)
9 | C=C(Cl)CN1C[C@H](OCC23C[C@@H]4[C@H](C)CC[C@H]4C4(C=O)CC2C=C(C(C)C)[C@@]34C(=O)O)OCC12CCCC2 | 0.015 (≈ 0.0275 µM)
10 | CC(C)C1=CC2CC3(C=O)[C@@H]4CC[C@@H](C)[C@H]4CC2(CO[C@H]2CN(c4ccc(Cl)s4)[C@H](C)CO2)[C@]13C(=O)O | 0.125 (≈ 0.228 µM)
11 | CC(C)C1=CC2CC3(C=O)[C@@H]4CC[C@@H](C)[C@H]4CC2(CO[C@H]2CN(Cc4ccccc4Cl)[C@H](C)CO2)[C@]13C(=O)O | 1 (≈ 1.8 µM)
12 | C=C(Cl)CN1C[C@H](OCC23C[C@@H]4[C@H](C)CC[C@H]4C4(C=O)CC2C=C(C(C)C)[C@@]34C(=O)O)O[C@H](C)C1 | 0.125 (≈ 0.247 µM)
13 | CC(C)CN1C[C@H](OCC23C[C@@H]4[C@H](C)CC[C@H]4C4(C=O)CC2C=C(C(C)C)[C@@]34C(=O)O)OC[C@H]1C | 1 (≈ 2.05 µM)
14 | CC(C)C1=CC2CC3(C=O)[C@@H]4CC[C@@H](C)[C@H]4CC2(CO[C@H]2CN[C@H](C)CO2)[C@]13C(=O)O | 64 (≈ 148 µM)

tested on: Candida parapsilosis; assay: Minimum inhibitory concentration (MIC) to Candida parapsilosis after 48 hr; type: functional; conditions: Lodderomyces parapsilosis, 48 h; read-out: MIC; how it was run: as §1

Row | SMILES | MIC [µg/mL]
15 | CC(C)C1=CC2CC3(C=O)[C@@H]4CC[C@@H](C)[C@H]4CC2(CO[C@H]2CN(C/C=C\Br)[C@H](C)CO2)[C@]13C(=O)O | > 128
16 | C=C(Cl)CN1C[C@H](OCC23C[C@@H]4[C@H](C)CC[C@H]4C4(C=O)CC2C=C(C(C)C)[C@@]34C(=O)O)OCC12CCCC2 | 0.5 (≈ 0.916 µM)
17 | CC(C)C1=CC2CC3(C=O)[C@@H]4CC[C@@H](C)[C@H]4CC2(CO[C@H]2CN(c4ccc(Cl)s4)[C@H](C)CO2)[C@]13C(=O)O | > 128
18 | CC(C)C1=CC2CC3(C=O)[C@@H]4CC[C@@H](C)[C@H]4CC2(CO[C@H]2CN(Cc4ccccc4Cl)[C@H](C)CO2)[C@]13C(=O)O | > 128
19 | C=C(Cl)CN1C[C@H](OCC23C[C@@H]4[C@H](C)CC[C@H]4C4(C=O)CC2C=C(C(C)C)[C@@]34C(=O)O)O[C@H](C)C1 | 8 (≈ 15.8 µM)
20 | CC(C)CN1C[C@H](OCC23C[C@@H]4[C@H](C)CC[C@H]4C4(C=O)CC2C=C(C(C)C)[C@@]34C(=O)O)OC[C@H]1C | > 128
21 | CC(C)C1=CC2CC3(C=O)[C@@H]4CC[C@@H](C)[C@H]4CC2(CO[C@H]2CN[C@H](C)CO2)[C@]13C(=O)O | > 128

tested on: Cryptococcus neoformans; assay: Minimum inhibitory concentration against Cryptococcus neoformans after 48 hours; type: functional; conditions: not given; how it was run: as §1

Row | SMILES | MIC [µg/mL]
22 | CC(C)C1=CC2CC3(C=O)[C@@H]4CC[C@@H](C)[C@H]4CC2(CO[C@H]2CN(C/C=C\Br)[C@H](C)CO2)[C@]13C(=O)O | > 128
23 | C=C(Cl)CN1C[C@H](OCC23C[C@@H]4[C@H](C)CC[C@H]4C4(C=O)CC2C=C(C(C)C)[C@@]34C(=O)O)OCC12CCCC2 | < 0.008
24 | CC(C)C1=CC2CC3(C=O)[C@@H]4CC[C@@H](C)[C@H]4CC2(CO[C@H]2CN(c4ccc(Cl)s4)[C@H](C)CO2)[C@]13C(=O)O | 2 (≈ 3.65 µM)
25 | CC(C)C1=CC2CC3(C=O)[C@@H]4CC[C@@H](C)[C@H]4CC2(CO[C@H]2CN(Cc4ccccc4Cl)[C@H](C)CO2)[C@]13C(=O)O | 4 (≈ 7.19 µM)
26 | C=C(Cl)CN1C[C@H](OCC23C[C@@H]4[C@H](C)CC[C@H]4C4(C=O)CC2C=C(C(C)C)[C@@]34C(=O)O)O[C@H](C)C1 | > 128
27 | CC(C)CN1C[C@H](OCC23C[C@@H]4[C@H](C)CC[C@H]4C4(C=O)CC2C=C(C(C)C)[C@@]34C(=O)O)OC[C@H]1C | 32 (≈ 65.6 µM)
28 | CC(C)C1=CC2CC3(C=O)[C@@H]4CC[C@@H](C)[C@H]4CC2(CO[C@H]2CN[C@H](C)CO2)[C@]13C(=O)O | > 128

tested on: not listed separately; assay: Half life period was measured upon intravenous administration (5 mg/kg); type: ADME, organism-based; conditions: in vivo
How it was run: (§2)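 Mice dosed iv at 5 mg/kg or orally at 20 mg/kg, n = 3; drug concentrations measured in plasma/serum over time to derive half-life, Cmax, total body clearance, steady-state volume and oral bioavailability.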

Row | SMILES | half-life [min]
29 | C=C(Cl)CN1C[C@H](OCC23C[C@@H]4[C@H](C)CC[C@H]4C4(C=O)CC2C=C(C(C)C)[C@@]34C(=O)O)O[C@H](C)C1 | 26.4

tested on: not listed separately; assay: Total body clearance was determined; type: ADME, organism-based; conditions: in vivo; how it was run: as §2

Row | SMILES | clearance [mL/min/kg]
30 | C=C(Cl)CN1C[C@H](OCC23C[C@@H]4[C@H](C)CC[C@H]4C4(C=O)CC2C=C(C(C)C)[C@@]34C(=O)O)O[C@H](C)C1 | 13

tested on: Aspergillus fumigatus; assay: Minimum inhibitory concentration (MIC) to Aspergillus fumigatus after 48 hr; type: functional; conditions: Aspergillus fumigatus, 48 h; read-out: MIC; how it was run: as §1

Row | SMILES | MIC [µg/mL]
31 | CC(C)C1=CC2CC3(C=O)[C@@H]4CC[C@@H](C)[C@H]4CC2(CO[C@H]2CN(C/C=C\Br)[C@H](C)CO2)[C@]13C(=O)O | > 128
32 | C=C(Cl)CN1C[C@H](OCC23C[C@@H]4[C@H](C)CC[C@H]4C4(C=O)CC2C=C(C(C)C)[C@@]34C(=O)O)OCC12CCCC2 | 8 (≈ 14.6 µM)
33 | CC(C)C1=CC2CC3(C=O)[C@@H]4CC[C@@H](C)[C@H]4CC2(CO[C@H]2CN(c4ccc(Cl)s4)[C@H](C)CO2)[C@]13C(=O)O | > 128
34 | CC(C)C1=CC2CC3(C=O)[C@@H]4CC[C@@H](C)[C@H]4CC2(CO[C@H]2CN(Cc4ccccc4Cl)[C@H](C)CO2)[C@]13C(=O)O | > 128
35 | C=C(Cl)CN1C[C@H](OCC23C[C@@H]4[C@H](C)CC[C@H]4C4(C=O)CC2C=C(C(C)C)[C@@]34C(=O)O)O[C@H](C)C1 | > 128
36 | CC(C)CN1C[C@H](OCC23C[C@@H]4[C@H](C)CC[C@H]4C4(C=O)CC2C=C(C(C)C)[C@@]34C(=O)O)OC[C@H]1C | > 128
37 | CC(C)C1=CC2CC3(C=O)[C@@H]4CC[C@@H](C)[C@H]4CC2(CO[C@H]2CN[C@H](C)CO2)[C@]13C(=O)O | > 128

tested on: not listed separately; assay: Volume of steady state concentration was determined; type: ADME, organism-based; conditions: in vivo; read-out: Vss; how it was run: as §2

Row | SMILES | Vd [L/kg]
38 | C=C(Cl)CN1C[C@H](OCC23C[C@@H]4[C@H](C)CC[C@H]4C4(C=O)CC2C=C(C(C)C)[C@@]34C(=O)O)O[C@H](C)C1 | 0.49

tested on: Aspergillus flavus; assay: Minimum inhibitory concentration (MIC) against Aspergillus flavus after 24 hours; type: functional; conditions: Aspergillus flavus, 24 h; read-out: MIC; how it was run: as §1

Row | SMILES | MIC [µg/mL]
39 | CC(C)C1=CC2CC3(C=O)[C@@H]4CC[C@@H](C)[C@H]4CC2(CO[C@H]2CN(C/C=C\Br)[C@H](C)CO2)[C@]13C(=O)O | > 128
40 | C=C(Cl)CN1C[C@H](OCC23C[C@@H]4[C@H](C)CC[C@H]4C4(C=O)CC2C=C(C(C)C)[C@@]34C(=O)O)OCC12CCCC2 | 0.125 (≈ 0.229 µM)
41 | CC(C)C1=CC2CC3(C=O)[C@@H]4CC[C@@H](C)[C@H]4CC2(CO[C@H]2CN(c4ccc(Cl)s4)[C@H](C)CO2)[C@]13C(=O)O | > 128
42 | CC(C)C1=CC2CC3(C=O)[C@@H]4CC[C@@H](C)[C@H]4CC2(CO[C@H]2CN(Cc4ccccc4Cl)[C@H](C)CO2)[C@]13C(=O)O | > 128
43 | C=C(Cl)CN1C[C@H](OCC23C[C@@H]4[C@H](C)CC[C@H]4C4(C=O)CC2C=C(C(C)C)[C@@]34C(=O)O)O[C@H](C)C1 | 4 (≈ 7.9 µM)
44 | CC(C)CN1C[C@H](OCC23C[C@@H]4[C@H](C)CC[C@H]4C4(C=O)CC2C=C(C(C)C)[C@@]34C(=O)O)OC[C@H]1C | > 128
45 | CC(C)C1=CC2CC3(C=O)[C@@H]4CC[C@@H](C)[C@H]4CC2(CO[C@H]2CN[C@H](C)CO2)[C@]13C(=O)O | > 128
